Experimental data taken from ChEMBL document CHEMBL2417544, “Design, synthesis and biological evaluation of azithromycin glycosyl derivatives as potential antibacterial agents” (2013).
Converted amounts (≈) assume the structure as drawn.

Key:
Type in all cases: functional
Streptococcus pneumoniae [1] = experiment: Antibacterial activity against Streptococcus pneumoniae 943 by standard dilution assay
Procedure, shortened: (§1)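 Broth dilution MIC per NCCLS guidance. Compounds dissolved in DMSO, serially diluted in growth medium, inoculated and incubated at 35 °C. MIC80 taken as the first well showing roughly 80% less growth than the drug-free well. Each test run three times; values are means of replicates.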

Streptococcus pneumoniae [2] = experiment: Antibacterial activity against Streptococcus pneumoniae 746 by standard dilution assay; procedure, shortened: as §1
Staphylococcus aureus [3] = experiment: Antibacterial activity against methicillin-resistant Staphylococcus aureus MRSA-1 by standard dilution assay
Procedure, shortened: (§2)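 Broth dilution MIC per NCCLS guidance. Compounds dissolved in DMSO, serially diluted in growth medium, inoculated and incubated at 35 °C. MIC80 read as the first well with about 80% less growth than the drug-free well. Erythromycin and azithromycin were run as positive controls. Each test was done three times, and values are means of the replicates.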

Escherichia coli [4] = experiment: Antibacterial activity against Escherichia coli 236 by standard dilution assay; procedure, shortened: as §1
Staphylococcus aureus [5] = experiment: Antibacterial activity against methicillin-susceptible Staphylococcus aureus MSSA-1 by standard dilution assay; procedure, shortened: as §2
Escherichia coli [6] = experiment: Antibacterial activity against Escherichia coli ATCC 25922 by standard dilution assay; procedure, shortened: as §1
Staphylococcus aureus [7] = experiment: Antibacterial activity against Staphylococcus aureus ATCC 25923 by standard dilution assay; procedure, shortened: as §2
Streptococcus pyogenes = experiment: Antibacterial activity against Streptococcus pyogenes 447 by standard dilution assay; procedure, shortened: as §1
Staphylococcus aureus [8] = experiment: Ratio of erythromycin A MIC80 to compound MIC80 for methicillin-susceptible Staphylococcus aureus MSSA-1
Procedure, shortened: (§3)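 Ratio of the reference macrolide's MIC80 (azithromycin or erythromycin A, tested in parallel) to the compound's MIC80. Both come from the same NCCLS broth dilution run: DMSO stocks serially diluted in medium, inoculated, 35 °C. MIC80 is the first well with about 80% lower growth than the drug-free control. Triplicate tests, means used.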

Streptococcus pneumoniae [9] = experiment: Ratio of erythromycin A MIC80 to compound MIC80 for Streptococcus pneumoniae 943; procedure, shortened: as §3
Streptococcus pneumoniae [10] = experiment: Ratio of erythromycin A MIC80 to compound MIC80 for Streptococcus pneumoniae 746; procedure, shortened: as §3
Streptococcus pneumoniae [11] = experiment: Ratio of azithromycin MIC80 to compound MIC80 for Streptococcus pneumoniae 943; procedure, shortened: as §3

SMILES	MIC80 (Streptococcus pneumoniae [1]) [µg/mL]	MIC80 (Streptococcus pneumoniae [2]) [µg/mL]	MIC80 (Staphylococcus aureus [3]) [µg/mL]	MIC80 (Escherichia coli [4]) [µg/mL]	MIC80 (Staphylococcus aureus [5]) [µg/mL]	MIC80 (Escherichia coli [6]) [µg/mL]	MIC80 (Staphylococcus aureus [7]) [µg/mL]	MIC80 (Streptococcus pyogenes) [µg/mL]	Ratio (Staphylococcus aureus [8])	Ratio (Streptococcus pneumoniae [9])	Ratio (Streptococcus pneumoniae [10])	Ratio (Streptococcus pneumoniae [11])
CC[C@H]1OC(=O)[C@H](C)[C@@H](O[C@H]2C[C@@](C)(OC)[C@@H](OC(=O)NCCO[C@@H]3O[C@H](CO)[C@@H](O)[C@H](O)[C@@H]3O)[C@H](C)O2)[C@H](C)[C@@H](O[C@@H]2O[C@H](C)C[C@H](N(C)C)[C@H]2O)[C@](C)(O)C[C@@H](C)CN(C)[C@H](C)[C@H]2OC(=O)O[C@@]21C	4 (≈ 3.91 µM)	4 (≈ 3.91 µM)	8 (≈ 7.81 µM)	64 (≈ 62.5 µM)	8 (≈ 7.81 µM)	128 (≈ 125 µM)	8 (≈ 7.81 µM)	32 (≈ 31.2 µM)	–	–	–	–
CC[C@H]1OC(=O)[C@H](C)[C@@H](O[C@H]2C[C@@](C)(OC)[C@@H](OC(=O)NCCO[C@@H]3O[C@@H](C)[C@H](O)[C@@H](O)[C@H]3O)[C@H](C)O2)[C@H](C)[C@@H](O[C@@H]2O[C@H](C)C[C@H](N(C)C)[C@H]2O)[C@](C)(O)C[C@@H](C)CN(C)[C@H](C)[C@H]2OC(=O)O[C@@]21C	4 (≈ 3.97 µM)	8 (≈ 7.93 µM)	8 (≈ 7.93 µM)	128 (≈ 127 µM)	2 (≈ 1.98 µM)	128 (≈ 127 µM)	16 (≈ 15.9 µM)	64 (≈ 63.5 µM)	8	–	–	–
CC[C@H]1OC(=O)[C@H](C)[C@@H](O[C@H]2C[C@@](C)(OC)[C@@H](OC(=O)NCCO[C@@H]3OC[C@@H](O)[C@H](O)[C@H]3O)[C@H](C)O2)[C@H](C)[C@@H](O[C@@H]2O[C@H](C)C[C@H](N(C)C)[C@H]2O)[C@](C)(O)C[C@@H](C)CN(C)[C@H](C)[C@H]2OC(=O)O[C@@]21C	2 (≈ 2.01 µM)	4 (≈ 4.02 µM)	16 (≈ 16.1 µM)	64 (≈ 64.4 µM)	16 (≈ 16.1 µM)	256 (≈ 257 µM)	8 (≈ 8.05 µM)	16 (≈ 16.1 µM)	–	–	–	–
CC[C@H]1OC(=O)[C@H](C)[C@@H](O[C@H]2C[C@@](C)(OC)[C@@H](O)[C@H](C)O2)[C@H](C)[C@@H](O[C@@H]2O[C@H](C)C[C@H](N(C)C)[C@H]2O)[C@](C)(O)C[C@@H](C)CN(C)[C@H](C)[C@@H](O)[C@]1(C)O [AZITHROMYCIN]	4 (≈ 5.34 µM)	8 (≈ 10.7 µM)	16 (≈ 21.4 µM)	256 (≈ 342 µM)	2 (≈ 2.67 µM)	256 (≈ 342 µM)	16 (≈ 21.4 µM)	32 (≈ 42.7 µM)	–	–	–	–
CC[C@H]1OC(=O)[C@H](C)[C@@H](O[C@H]2C[C@@](C)(OC)[C@@H](OC(=O)NCCO[C@@H]3O[C@H](CO)[C@@H](O[C@@H]4O[C@H](CO)[C@@H](O)[C@H](O)[C@H]4O)[C@H](O)[C@H]3O)[C@H](C)O2)[C@H](C)[C@@H](O[C@@H]2O[C@H](C)C[C@H](N(C)C)[C@H]2O)[C@](C)(O)C[C@@H](C)CN(C)[C@H](C)[C@H]2OC(=O)O[C@@]21C	8 (≈ 6.74 µM)	16 (≈ 13.5 µM)	32 (≈ 27 µM)	128 (≈ 108 µM)	32 (≈ 27 µM)	256 (≈ 216 µM)	16 (≈ 13.5 µM)	64 (≈ 53.9 µM)	–	–	–	–
CC[C@H]1OC(=O)[C@H](C)[C@@H](O[C@H]2C[C@@](C)(OC)[C@@H](O)[C@H](C)O2)[C@H](C)[C@@H](O[C@@H]2O[C@H](C)C[C@H](N(C)C)[C@H]2O)[C@](C)(O)C[C@@H](C)C(=O)[C@H](C)[C@@H](O)[C@]1(C)O [ERYTHROMYCIN]	8 (≈ 10.9 µM)	16 (≈ 21.8 µM)	16 (≈ 21.8 µM)	256 (≈ 349 µM)	16 (≈ 21.8 µM)	256 (≈ 349 µM)	16 (≈ 21.8 µM)	32 (≈ 43.6 µM)	–	–	–	–
CC[C@H]1OC(=O)[C@H](C)[C@@H](O[C@H]2C[C@@](C)(OC)[C@@H](OC(=O)NCCO[C@@H]3O[C@H](CO)[C@@H](O[C@H]4O[C@H](CO)[C@@H](O)[C@H](O)[C@H]4O)[C@H](O)[C@H]3O)[C@H](C)O2)[C@H](C)[C@@H](O[C@@H]2O[C@H](C)C[C@H](N(C)C)[C@H]2O)[C@](C)(O)C[C@@H](C)CN(C)[C@H](C)[C@H]2OC(=O)O[C@@]21C	8 (≈ 6.74 µM)	16 (≈ 13.5 µM)	16 (≈ 13.5 µM)	128 (≈ 108 µM)	16 (≈ 13.5 µM)	256 (≈ 216 µM)	32 (≈ 27 µM)	32 (≈ 27 µM)	–	–	–	–
CC[C@H]1OC(=O)[C@H](C)[C@@H](O[C@H]2C[C@@](C)(OC)[C@@H](OC(=O)NCCO[C@@H]3O[C@H](CO)[C@@H](O)[C@H]3O)[C@H](C)O2)[C@H](C)[C@@H](O[C@@H]2O[C@H](C)C[C@H](N(C)C)[C@H]2O)[C@](C)(O)C[C@@H](C)CN(C)[C@H](C)[C@H]2OC(=O)O[C@@]21C	4 (≈ 4.02 µM)	8 (≈ 8.05 µM)	8 (≈ 8.05 µM)	64 (≈ 64.4 µM)	8 (≈ 8.05 µM)	128 (≈ 129 µM)	4 (≈ 4.02 µM)	64 (≈ 64.4 µM)	–	–	–	–
CC[C@H]1OC(=O)[C@H](C)[C@@H](O[C@H]2C[C@@](C)(OC)[C@@H](OC(=O)NCCO[C@@H]3O[C@H](CO)[C@H](O)[C@H](O)[C@H]3O)[C@H](C)O2)[C@H](C)[C@@H](O[C@@H]2O[C@H](C)C[C@H](N(C)C)[C@H]2O)[C@](C)(O)C[C@@H](C)CN(C)[C@H](C)[C@H]2OC(=O)O[C@@]21C	1 (≈ 0.976 µM)	2 (≈ 1.95 µM)	32 (≈ 31.2 µM)	128 (≈ 125 µM)	4 (≈ 3.91 µM)	128 (≈ 125 µM)	32 (≈ 31.2 µM)	64 (≈ 62.5 µM)	–	8	8	4
CC[C@H]1OC(=O)[C@H](C)[C@@H](O[C@H]2C[C@@](C)(OC)[C@@H](OC(=O)NCCO[C@@H]3O[C@H](CO)[C@@H](O)[C@H](O)[C@H]3O)[C@H](C)O2)[C@H](C)[C@@H](O[C@@H]2O[C@H](C)C[C@H](N(C)C)[C@H]2O)[C@](C)(O)C[C@@H](C)CN(C)[C@H](C)[C@H]2OC(=O)O[C@@]21C	1 (≈ 0.976 µM)	2 (≈ 1.95 µM)	16 (≈ 15.6 µM)	64 (≈ 62.5 µM)	2 (≈ 1.95 µM)	128 (≈ 125 µM)	8 (≈ 7.81 µM)	16 (≈ 15.6 µM)	8	8	8	4
